# Variants at the floor of the assay were thinned out.
# B1: tRNA (parent)
# chain: GUUCCGUUGGCGUAAUGGUAACGCGUCUCCCUCCUAAGGAGAAGACUGCGGGUUCGAGUCCCGUACGGAACG
# Variants of: B1
# Assay: yeast fitness relative to wild type (ratio to wild type); higher = fitter; tRNA-Arg(CCU), competitive growth, 37 C, YPD
# Outline: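 Changes in genotype frequencies gave Darwinian fitness relative to wild type. Frequencies were read by 100-nucleotide paired-end sequencing of gene amplicons before and after pooled Saccharomyces cerevisiae strains, carrying tRNA-Arg(CCU) gene variants at the native locus, were competed in YPD at 37°C for 24 hours in six replicates. A genotype was kept only with ≥ 100 starting reads, and estimates < 0.5 were set to 0.5.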
row,Variant,yeast fitness
1,GUUCCGUUGGCGUAAUGGUAACGCGUCUCCCUCCUAAGGAGAUGACUGCGGGUUCGAGUCCCGUACAGAACG,0.79
2,GUUCCGUUGGCGUAAUGGUAACGCGUCUCCCUCCUAAGGAGAUGACUGCGGGUUCGAGUCCCGUACCGAACG,0.778
3,GUUCCGUUGGCGUAAUGGUAACGCGUCUCCCUCCUAAGGAGAUGACUGCGGGUUCGAGUCCCGUACUGAACG,0.87
4,GUUCCGUUGGCGUAAUGGUAACGCGUCUCCCUCCUAAGGAGAUGACUGCGGGUUCGAGUCCCGUACGAAACG,0.669
5,GUUCCGUUGGCGUAAUGGUAACGCGUCUCCCUCCUAAGGAGAUGACUGCGGGUUCGAGUCCCGUACGCAACG,0.815
6,GUUCCGUUGGCGUAAUGGUAACGCGUCUCCCUCCUAAGGAGAUGACAGCGGGUUCGAGUCCCGUACGGAACG,0.799
7,GUUCCGUUGGCGUAAUGGUAACGCGUCUCCCUCCUAAGGAGAUGACGGCGGGGUCGAGUCCCGUACGGUACG,≤ 0.5
8,GUUCCGUUGGCGUAAUGGUAACGCGUCUCCCUCCUAAGGAGAUGACUGCGGGAUCGAGUCCCGUACGGAACG,0.666
9,GUUCCGUUGGCGUAAUGGUAACGCGUCUCCCUCCUAAGGAGAUGACUGCGGGCUCGAGUCCCGUACGGAACG,0.854
10,GUUCCGUUGGCGUAAUGGUAACGCGUCUCCCUCCUAAGGAGAUGACUGCGGGUUCGAGACCCGUACGGAACG,0.807
11,GUUCCGUUGGCGUAAUGGUAACGCGUCUCCCUCCUAAGGAGAUGACUGCGGGUUCGAGUCCCGCACGGAACG,1.02
12,GUUCCGUUGGCGUAAUGGUAACGCGUCUCCCUCCUAAGGAGAAAACUGCGGGUUCGAGUCCCGUACGGAACG,0.982
13,GUUCCGUUGGCGUAAUGGUAACGCGUCUCCCUCCUAAGGAGAAACCUGUGGGUUCGAGUCGCGUACGGAACG,≤ 0.5
14,GUUCCGUUGGCGUAAUGGUAACGCGUCUCCCUCCUAAGGAGAAAGCUGCGCGUUCGAGUCCCGUAUGGCACG,0.576
15,GUUCCGUUGGCGUAAUGGUAACGCGUCUCCCUCCUAAGGAGAAAUCUGCGGGUUCGAGUCCCGUACGGAACG,0.885
16,GUUCCGUUGGCGUAAUGGUAACGCGUCUCCCUCCUAAGGAGAAAACUGCGGGUUCGGAUCCCGUACGGAACG,0.695
17,GUUCCGUUGGCGUAAUGGUAACGCGUCUCCCUCCUAAGGAGAAAACUGCGGGUUCGUGUCCCGUACGGAACG,0.635
18,GUUCCGUUGGCGUAAUGGUAACGCGUCUCCCUCCUAAGGAGAAAACUGCGGGUUCGAGUCCCGUCCGGAACG,1.05
19,GUUCCGUUGGCGUAAUGGUAACGCGUCUCCCUCCUAAGGAGAAAACUGCGGGUUCGAGUCCCGUUCGGAACG,0.816
20,GUUCCGUUGGCGUAAUGGUAACGCGUCUCCCUCCUAAGGAGAAAACUGCGGGUUCGAGUCCCGUACGGUACG,1.06
21,GUUCCGUUGGCGUAAUGGUAACGCGUCUCCCUCCUAAGGAGAAAAAUGCGGGUUCGAGUCCCGUACGGAACG,0.835
22,GUUCCGUUGGCGUAAUGGUAACGCGUCUCCCUCCUAAGGAGAAAAGUGCGGGUUCGAGUCCCGUACGGAACG,0.928
23,GUUCCGUUGGCGUAAUGGUAACGCGUCUCCCUCCUAAGGAGAAAAUUGCGGGUUCGAGUCCUGUACGGAACG,0.723
24,GUUCCGUUGGCGUAAUGGUAACGCGUCUCCCUCCUAAGGAGAAAAUUGCGGGUUCGAAUCCCGUACGGAACG,0.687
25,GUUCCGUUGGCGUAAUGGUAACGCGUCUCCCUCCUAAGGAGAAAACUGGGGGUUCGAGUCCCGUACGGAACG,0.714

row,Variant,yeast fitness
1,GUUCCGUUGGCGUAAUGGUAACGCGUCUCCCUCCUAAGGAGAAAACUGUGGGUUCGAGUCCAGUACCGAACG,≤ 0.5
2,GUUCCGUUGGCGUAAUGGUAACGCGUCUCCCUCCUAAGGAGAAAACUGCGGGUUGGAGUCCCGUACGGAACG,0.558
3,GUUCCGUUGGCGUAAUGGUAACGCGUCUCCCUCCUAAGGAGAAAACUGCGGGUUUGAGUCCCGUACGGCACG,0.585
4,GUUCCGUUGGCGUAAUGGUAACGCGUCUCCCUCCUAAGGAGAAAACUGCGGGUUUGAGUCCCAUACGGAACG,≤ 0.5
5,GUUCCGUUGGCGUAAUGGUAACGCGUCUCCCUCCUAAGGAGAAAACUGCGGGUUUGAGUCCCGAACGGCACG,≤ 0.5
6,GUUCCGUUGGCGUAAUGGUAACGCGUCUCCCUCCUAAGGAGAAAACUGCGGGUUCGAGUGCCGUACGGAACG,0.667
7,GUUCCGUUGGCGUAAUGGUAACGCGUCUCCCUCCUAAGGAGAAAACUGCGGGUUCGAGUCGCGUACGGAACG,0.597
8,GUUCCGUUGGCGUAAUGGUAACGCGUCUCCCUCCUAAGGAGAAAACUGCGGGUUCGAGUCCCGUAGGGAACG,0.641
9,GUUCCGUUGGCGUAAUGGUAACGCGUCUCCCUCCUAAGGAGAAAACUGCGCGUUCGAGUCCCGUACGGAACG,0.572
10,GUUCCGUUGGCGUAAUGGUAACGCGUCUCCCUCCUAAGGAGAAAACUGCGGGUUCAAGACCCGUACGGAACG,0.575
11,GUUCCGUUGGCGUAAUGGUAACGCGUCUCCCUCCUAAGGAGAAAACUGCGGGUUCCAGUCCUGUACGGAACG,0.695
12,GUUCCGUUGGCGUAAUGGUAACGCGUCUCCCUCCUAAGGAGAAAACUGCGGGUUCGAAUCCCGUACGGAACG,0.955
13,GUUCCGUUGGCGUAAUGGUAACGCGUCUCCCUCCUAAGGAGAAAACUGCGGGUUCGACUCCCGUACGGAACG,0.911
14,GUUCCGUUGGCGUAAUGGUAACGCGUCUCCCUCCUAAGGAGAAAACUGCGGGUUCGAGUCCCAUACGGAACG,0.97
15,GUUCCGUUGGCGUAAUGGUAACGCGUCUCCCUCCUAAGGAGAAAACUGCGGGUUCGAGUCCCCUACGGAACG,0.826
16,GUUCCGUUGGCGUAAUGGUAACGCGUCUCCCUCCUAAGGAGAAAACUGCGGGUCCGAGUCCCGUACGGAACG,0.723
17,GUUCCGUUGGCGUAAUGGUAACGCGUCUCCCUCCUAAGGAGAAAACUGCGGGUCCCAGUCCCGUACGGAACG,≤ 0.5
18,GUUCCGUUGGCGUAAUGGUAACGCGUCUCCCUCCUAAGGAGAAAACUGCGGGUUCGAGUCCCGGACGGAACG,0.694
19,GUUCCGUUGGCGUAAUGGUAACGCGUCUCCCUCCUAAGGAGAACACUGCGGGUUCGAGUCCCGUACGGAACG,0.985
20,GUUCCGUUGGCGUAAUGGUAACGCGUCUCCCUCCUAAGGAGAACGCUGCGGGUUCGAGUCCCGUACAGAACG,0.695
21,GUUCCGUUGGCGUAAUGGUAACGCGUCUCCCUCCUAAGGAGAACUCUGCGGGCUCGAGUCCCGUACGGAACG,0.605
22,GUUCCGUUGGCGUAAUGGUAACGCGUCUCCCUCCUAAGGAGAACACUGCGGGUUCGUGUCCCGUACGGAACG,0.554
23,GUUCCGUUGGCGUAAUGGUAACGCGUCUCCCUCCUAAGGAGAACACUGCGGGUUCGAGUCCCGUGCGGACCG,0.682
24,GUUCCGUUGGCGUAAUGGUAACGCGUCUCCCUCCUAAGGAGAACACUGCGGGUUCGAGUCCCGUACGGGACG,1.04
25,GUUCCGUUGGCGUAAUGGUAACGCGUCUCCCUCCUAAGGAGAACACUGCGGGUUUGAGUCCCGUACGGAACG,0.731

row,Variant,yeast fitness
1,GUUCCGUUGGCGUAAUGGUAACGCGUCUCCCUCCUAAGGAGAACACUGCGGGUUCGAGUACCGUAUGGAACG,≤ 0.5
2,GUUCCGUUGGCGUAAUGGUAACGCGUCUCCCUCCUAAGGAGAACACUGCGGGUUCGAGUGCCGUACGGAACG,0.59
3,GUUCCGUUGGCGUAAUGGUAACGCGUCUCCCUCCUAAGGAGAACACUGCGGGUUCGAGUGCCGUGCGGAACG,0.617
4,GUUCCGUUGGCGUAAUGGUAACGCGUCUCCCUCCUAAGGAGAACACUGCGGGUUCGAGUCACGUACGGAACG,0.583
5,GUUCCGUUGGCGUAAUGGUAACGCGUCUCCCUCCUAAGGAGAACACUGCGGGUUCGAGUCACGUAUGGAACG,0.824
6,GUUCCGUUGGCGUAAUGGUAACGCGUCUCCCUCCUAAGGAGAACACUGCGGGUUCGAGUCCUGUACGGAACG,0.902
7,GUUCCGUUGGCGUAAUGGUAACGCGUCUCCCUCCUAAGGAGAACACUGCGGGUUCGAGUCCCGUAUGGAACG,0.692
8,GUUCCGUUGGCGUAAUGGUAACGCGUCUCCCUCCUAAGGAGAACACUGCGGGUUCGAGUCCCGUAUGGACCG,0.88
9,GUUCCGUUGGCGUAAUGGUAACGCGUCUCCCUCCUAAGGAGAACACUGCAGGUUCGAGUCCCGUACGGUACG,0.63
10,GUUCCGUUGGCGUAAUGGUAACGCGUCUCCCUCCUAAGGAGAACACUGCCGGUUCGAGUCCCGUACGGACCG,0.573
11,GUUCCGUUGGCGUAAUGGUAACGCGUCUCCCUCCUAAGGAGAACACUGCCGGUGCGAGUCGCGUACGGAACG,0.568
12,GUUCCGUUGGCGUAAUGGUAACGCGUCUCCCUCCUAAGGAGAACACUGCCGGUGCGAGUCGCGCACGGAACG,≤ 0.5
13,GUUCCGUUGGCGUAAUGGUAACGCGUCUCCCUCCUAAGGAGAACACUGCGGAUUCGAGUCCCGUACGGAACG,0.833
14,GUUCCGUUGGCGUAAUGGUAACGCGUCUCCCUCCUAAGGAGAACACUGCGGAUUCGAGUCCCGUACGGGACG,≤ 0.5
15,GUUCCGUUGGCGUAAUGGUAACGCGUCUCCCUCCUAAGGAGAACACUGCGGGUUCAGGUCCCGUACGGAACG,0.543
16,GUUCCGUUGGCGUAAUGGUAACGCGUCUCCCUCCUAAGGAGAACACUGCGGGUUCAAGUCCCGUAUGGAACG,0.634
17,GUUCCGUUGGCGUAAUGGUAACGCGUCUCCCUCCUAAGGAGAACACUGCGGGUUCCAGUCCCGUACGGAACG,0.58
18,GUUCCGUUGGCGUAAUGGUAACGCGUCUCCCUCCUAAGGAGAACACUGCGGGUUCGACUCCCGUAUGGAACG,0.653
19,GUUCCGUUGGCGUAAUGGUAACGCGUCUCCCUCCUAAGGAGAACACUGCGGGUUCGAGUCCCCUACGGAACG,0.623
20,GUUCCGUUGGCGUAAUGGUAACGCGUCUCCCUCCUAAGGAGAACACUGCGGGUUCGAGUCCCCUACGAAACG,≤ 0.5
21,GUUCCGUUGGCGUAAUGGUAACGCGUCUCCCUCCUAAGGAGAACACUGCGGGUUCGAGUCCCGUACCGAACG,0.823
22,GUUCCGUUGGCGUAAUGGUAACGCGUCUCCCUCCUAAGGAGAACACUGCGGGUUCGAGUCCCGUACGAAACG,0.937
23,GUUCCGUUGGCGUAAUGGUAACGCGUCUCCCUCCUAAGGAGAACACUGCGGGUACGAGUCACGUACGGAACG,0.561
24,GUUCCGUUGGCGUAAUGGUAACGCGUCUCCCUCCUAAGGAGAACACUGCGGGUCCGAGUCCCGUAUGGAACG,0.601
25,GUUCCGUUGGCGUAAUGGUAACGCGUCUCCCUCCUAAGGAGAACACUGCGGGUCCGAGUCCCGAACGAAACG,≤ 0.5
